The list is not random: actives were taken first. Their share in the collection is about 1.8%.
MIN6 prolif: inducers of MIN6 beta-cell proliferation, primary screen, ATP luminescence, uHTS; proliferation, % at 10 µM; 0.29% of 330,000 active; MIN6 cells proliferation, ATPlite luminescence, 48 h; cells starved in 0.2% serum; 100% = growth in 10% serum; AID 2380, 2010;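 active = compounds whose signal lies at least 3.5 SD above the mean of all wells on their plate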;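 also: 0% = DMSO-treated cells in low-serum medium and 100% = 10% serum control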
PPC-1+TRAIL kill: compounds killing PPC-1 cancer cells with TRAIL present, primary screen, TRAIL potentiator project, ATPLite luminescence, uHTS; AID 1443, 2008; 0.41% of 220,000 active; cell killing (% activity), % at 4 µM or 5 µM; PPC-1 cells + TRAIL, ATPLite viability luminescence;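 active = cell killing above 50% in the first pass at 4 µM, then a duplicate retest at 5 µM averaging 50% or more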;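 also: plate controls were cells with TRAIL plus DMSO for no effect and medium-only wells lacking cells for full effect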
FLuc act counter: FLuc activators, initial screening, artefact control for FLuc-dependent activation tests, biochemical, ATPlite luminescence; ATPlite luciferase biochemical, 10 min; 0 = ATP-free wells, 1 = DMSO control; activation factor at 10 µM; 200,000 tested, under 10 active;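 active = luciferase activation factor, scaled between plate controls, of at least 2 with compound at 10 µM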
Target sequence (P08659 whole entry, looked up): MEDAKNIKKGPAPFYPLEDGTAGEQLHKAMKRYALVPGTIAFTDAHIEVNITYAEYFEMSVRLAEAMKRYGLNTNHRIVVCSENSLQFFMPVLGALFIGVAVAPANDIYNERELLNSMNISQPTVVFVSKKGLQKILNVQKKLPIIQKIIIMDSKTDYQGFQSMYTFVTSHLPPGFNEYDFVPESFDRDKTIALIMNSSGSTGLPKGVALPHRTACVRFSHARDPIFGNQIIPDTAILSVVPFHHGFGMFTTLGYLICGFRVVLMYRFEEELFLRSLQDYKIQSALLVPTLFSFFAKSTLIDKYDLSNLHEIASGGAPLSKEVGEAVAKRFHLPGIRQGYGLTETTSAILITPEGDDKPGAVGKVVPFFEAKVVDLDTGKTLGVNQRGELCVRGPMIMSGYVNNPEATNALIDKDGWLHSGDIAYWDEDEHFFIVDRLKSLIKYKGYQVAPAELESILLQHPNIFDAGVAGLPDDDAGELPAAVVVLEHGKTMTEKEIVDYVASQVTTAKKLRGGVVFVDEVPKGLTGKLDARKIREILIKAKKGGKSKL
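Assay system: Luciferase/luciferin detection reagent, cell-free biochemical luciferase assay / Read-out: luciferase activation / Benchmarks: No-ATP low control, compound-free enzyme-plus-ATP high control / Medium: PBS buffer for ATP / Detection: luminescence measurement of luciferase light output / Schedule: 10 min at ambient temperature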
iPSC survival up: enhancers of single-cell hiPSC survival, primary screen, ATPlite luminescence. survival enhancement, % at 20 µM. 0.044% of 360,000 active. AID 602274, 2012. 100% = ROCK inhibitor wells, 0% = DMSO; in the data active = survival enhancement above about 18%;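 also: cells exposed to compounds for 16 hours before the ATP read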
FLuc inh counter: firefly luciferase enzyme inhibitors, primary screen, artefact control for luciferase-based inhibitor screens, biochemical, luminescence, ATPLite | Luciferin 4-monooxygenase (Photinus pyralis), P08659 | 10 min | inhibition, % at 10 µM | 1.5% of 200,000 active | AID 1006, 2008;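 active = inhibition above about 50% when tested at 10 µM, limit read from the data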
C8 TRAIL sens: viability loss with TRAIL in NB7+C8 cells, primary screen, TRAIL sensitizer project, cell-based, ATPlite luminescence; inhibition (viability loss, TRAIL sensitization), % at 10 µM; 1% of 360,000 active; AID 624354, 2012;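 active = compounds causing at least 50% loss of cell viability in the single-dose screen, relative to plate controls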
* hit, by the source's call; x = not tested or not shown.

SMILES	MIN6 prolif	PPC-1+TRAIL kill	FLuc act counter	iPSC survival up	FLuc inh counter	C8 TRAIL sens
CCC(=O)c1ccc(OCC(=O)OCC(=O)N2CCCc3ccccc32)cc1	1	x	x	0	x	88*
COc1ccc(-c2noc(-c3ccc4c(c3)OCO4)n2)cc1	-4	29	0.5	-3	48	45*
O=[N+]([O-])c1c(Nc2ccc(O)cc2)cc(Cl)c2nonc12	-5	x	x	1	x	96*
COc1ccc(/C=C/C(=O)NC(=S)Nc2ccccn2)cc1	2	x	x	-1	x	51*
COc1ccc(OCC(=O)Nc2nccs2)cc1	-2	48	0.2	-1	75*	48
CCOC(=O)[C@]12CCC=C1N(CCC1=CCCCC1)C(=O)[C@H](CC(=O)NCc1cccc3ccccc13)C2	x	x	x	0	x	0
Cn1c(=O)c(C(=O)CCl)c(N)n(Cc2ccccc2)c1=O	-6	19	1	-3	-3	28
N/C(=N\OC(=O)c1ccc([N+](=O)[O-])cc1Cl)c1ccccn1	-5	x	x	-1	x	88*
CCC(=O)N1CCN(c2ccc(NC(=O)c3cc4ccccc4o3)cc2Cl)CC1	1	25	1	-3	-4	61*
C#Cc1cccc(C(=O)N2CCCC(Nc3cccc(F)c3)C2)c1 (centres undefined)	-2	x	x	0	x	-20
CCOc1ccc2nc(NC(=O)c3cccc(N4C(=O)CCC4=O)c3)sc2c1	x	x	x	-2	x	56*
Cc1ccc(S(=O)(=O)Oc2ccc(/C=N/NC(=O)c3nn(C)cc3Cl)cc2)cc1	-2	-3	1	-1	-5	13
Cc1ccc(-c2nc3ccc([N+](=O)[O-])cc3[nH]2)cc1	-3	32	0.4	-2	61*	34
Cc1ccc(C(=O)N/C(=C\c2ccc(-c3ccccc3[N+](=O)[O-])o2)C(=O)NCCCN(C)C)cc1	-7	x	x	0	x	49*
O=c1cc(-c2ccccc2)[nH]c2ccccc12	-4	7	1	3	4	8
CC1(C)N=C(N)N=C(N)N1CCCCc1ccccc1	x	x	x	2	x	67*
Cn1cc(CNC(=O)C2CCC(=O)N(Cc3ccccc3F)C2)cn1 (centres undefined)	-3	x	x	0	x	-13
O=C(CN(Cc1ccco1)Cc1ccco1)Nc1cc(S(=O)(=O)N2CCCCC2)ccc1Cl	-8	x	x	0	x	18
CCOC(=O)C1C(=O)CC(C)(O)C(C(=O)OCC)C1c1ccc(F)cc1 (centres undefined)	0	-7	1.1	-2	-9	4
CC(C)COc1ccc(-c2nnc(-c3ccco3)o2)cc1	-3	16	0.4	-3	60*	30
O=C(Nc1ccc2c(c1)OCO2)c1cccc(Cl)c1	-1	6	0.7	-3	26	17
Nc1c2c(nc3sc4c(c13)CCCC4)-c1ccccc1CC2	-4	42	x	-1	x	66*
COC(=O)C1CCN(C2CN(Cc3ccc([N+](=O)[O-])cc3)S(=O)(=O)C2)CC1 (centres undefined)	x	x	x	1	x	6
CC1=CN2C(=N)/C(=C/c3ccco3)C(=O)N=C2S1	0	45	0.1	-2	92*	58*
CC(OC(=O)c1ccc2c(c1)OCO2)C(=O)NC1CCCCC1C (centres undefined)	2	x	x	0	x	25
SMILES	MIN6 prolif	PPC-1+TRAIL kill	FLuc act counter	iPSC survival up	FLuc inh counter	C8 TRAIL sens
COc1ccc(/C=C(\C#N)C(=O)OCC(=O)NC(C)c2ccccc2)cc1 (centres undefined)	1	0	1.1	0	-9	-5
O=C(Nc1ccc(Cl)c(Cl)c1)c1ccc2c(c1)OCO2	-4	x	x	0	x	16
Cc1cccc(NC(=O)/C=C/c2cccs2)n1	-5	32	0.3	-3	65*	42
Cc1ccccc1NC(=O)c1ccc(N/N=C/c2ccccc2O)c([N+](=O)[O-])c1	-4	12	1	-1	-1	41
CCOc1ccc2nc(NC(=O)c3cccc(-c4cc5ccccc5oc4=O)c3)sc2c1	x	1	1	0	4	71*
CC(OC(=O)c1ccc(S(=O)(=O)N2CCCCC2)cc1)C(=O)Nc1ccc(C(N)=O)cc1 (centres undefined)	0	x	x	40*	x	7
O=C(/C=C/Nc1ccc(Br)cc1F)c1ccccc1	-6	80*	0	-4	96*	94*
CC(c1nccs1)N(C)c1nc2nonc2nc1NC1CC1 (centres undefined)	-3	-7	1.1	0	-10	-9
Oc1ccc2ccccc2c1/C=N/Nc1nnc(-c2ncc[nH]2)c2ccccc12	-6	-4	0.8	-1	16	21
CC(C)(C)c1ccc(C(=O)N2CCCN(c3ccc([N+](=O)[O-])cn3)CC2)cc1	-2	9	x	0	x	26
COc1ccc(C)cc1S(=O)(=O)N1CCCC(C(=O)NCc2ccccn2)C1 (centres undefined)	2	x	x	0	x	4
CCCCNc1c(-c2ccc(F)cc2)nc2nc(C)cc(C)n12	x	x	x	0	x	-18
CCn1cc(S(=O)(=O)NCCc2ccccc2OC)cn1	-4	x	x	0	x	8
c1ccc(-c2cn3nc(-c4ccccc4)sc3n2)cc1	-7	x	x	-1	x	85*
COc1cccc(-c2nnc(-c3ccco3)o2)c1	-2	18	0.5	-2	54*	20
O=C(c1cccs1)c1ccc(-c2cccs2)s1	-6	25	0.2	-3	78*	51*
COc1ccc(NS(=O)(=O)c2cc(NS(=O)(=O)c3cccs3)ccc2C)cc1	-5	x	x	0	x	17
Cc1ccc2nc(-c3ccc(NC(=O)CN(c4ccccc4C)S(C)(=O)=O)cc3)sc2c1	-2	13	0.6	-2	37	43*
O=C(Nc1ccc2c(c1)OCO2)c1ccc2c(c1)OCO2	-2	48	0.2	-3	83*	71*
O=C1c2ccccc2C(=O)c2cc(N3CCCCC3)ccc21	x	x	x	-3	x	86*
O=C(N/N=C/C(Cl)=C\c1ccccc1)c1cccs1	-3	5	x	0	x	26
C(=N\NC1=Nc2cccc3cccc1c23)/c1cccnc1	-2	24	0.4	-2	60*	27
N#Cc1cc2c(nc1SCC(=O)Nc1nccs1)CCCCC2	-6	67*	1	-4	-4	59*
Cc1cc(C(=O)COC(=O)c2ccccc2O)c(C)n1CC1CCCO1 (centres undefined)	-7	x	x	-6	x	87*

High-throughput results as filed in PubChem BioAssay.
